Screens (PubChem BioAssay)
SENP6 block – inhibitors of human SENP6 protease | Q9GZR1 | inhibition, % at 10 µM | Recombinant SENP6 catalytic domain, aminoluciferin luminescence | AID 2599 | 330,000 tested, 1.8% active;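 active means inhibition above about 50% at the single tested dose, limit read from the data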
SENP8 block-1 – SENP8 (human) protease inhibition | Q96LD8 | recombinant SENP8, Nedd8 substrate fluorescence | inhibition, % at 20 µM | 360,000 tested, 0.64% active | AID 602440; in the data active means inhibition mostly above about 40%, no sharp cut-off; inactive means mostly below about 27%
Target sequence (Q96LD8 whole entry, looked up): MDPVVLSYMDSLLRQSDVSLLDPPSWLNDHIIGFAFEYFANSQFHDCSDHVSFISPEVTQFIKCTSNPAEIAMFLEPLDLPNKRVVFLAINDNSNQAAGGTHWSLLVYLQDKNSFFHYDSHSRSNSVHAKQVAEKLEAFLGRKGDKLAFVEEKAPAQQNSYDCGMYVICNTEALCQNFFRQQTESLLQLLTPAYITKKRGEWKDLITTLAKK
SENP1 inh – inhibitors of human SENP1 SUMO protease catalytic domain. 360,000 tested, 0.21% active. Q9P0U3. recombinant SENP1 catalytic domain, CyPet-SUMO1-YPet FRET cleavage. inhibition, % at 10 µM;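 active means inhibition at least 30% at 10 µM, raw YFP signal under a set limit, fluorescence ratio 0.5 to 1.5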
Target sequence (Q9P0U3 419-644 limits assumed): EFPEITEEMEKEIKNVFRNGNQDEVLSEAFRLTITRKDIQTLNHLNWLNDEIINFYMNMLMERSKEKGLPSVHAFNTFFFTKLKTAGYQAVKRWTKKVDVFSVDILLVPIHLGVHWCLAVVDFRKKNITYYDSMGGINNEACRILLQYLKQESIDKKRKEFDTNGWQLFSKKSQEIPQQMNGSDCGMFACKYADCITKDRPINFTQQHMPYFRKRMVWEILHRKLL
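system = hSENP1 catalytic domain, recombinant | reagent = SFCypet-SUMO1-SFYpet substrate at 25 nM | doses = one dose per compound, 10 µM, 0.5% DMSO | incubation = enzyme reaction for 50 min at room temperature, dark | measured by = FRET, CFP and YFP emission | controls = no-enzyme low, enzyme-DMSO high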
SENP8 block-2 – blocks the human protease SENP8 | AID 2540 | 330,000 tested, 1.2% active | purified SENP8, Z-RLRGG-aminoluciferin cleavage, luminescence | inhibition, % at 10 µM; in the data active means inhibition above about 50%
SENP7 block – SENP7 protease inhibition. inhibition, % at 5 µM. AID 434973. Q9BQF6. 330,000 tested, 1.5% active. recombinant SENP7, Z-RLRGG-aminoluciferin luminescence, 40 min;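 active means inhibition above about 50% at the single test dose, limit read from the data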
SENP8 conf-1 – human SENP8 inhibition, confirmed | shares compounds with SENP7 block | Recombinant SENP8, Z-RLRGG-aminoluciferin luminescence, 60 min | inhibition, % at 12.5 µM | 6,200 tested, 40% active | AID 488912;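 active means mean inhibition across replicates above about 50%, limit read from the data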
SENP6 confirm – confirmation of human SENP6 protease inhibitors. shares compounds with SENP7 block. 6,200 tested, 58% active. recombinant SENP6, Z-RLRGG-aminoluciferin luminescence. inhibition, % at 12.5 µM
SENP7 conf – human SENP7 inhibition, confirmed. AID 488917. recombinant SENP7, Z-RLRGG-aminoluciferin luminescence, 40 min. inhibition, % at 12.5 µM. 6,200 tested, 69% active. shares compounds with SENP7 block
Casp3 SENP sel – inhibits human caspase-3 in SENP selectivity test; shares compounds with SENP7 block; purified caspase-3, Z-DEVD-aminoluciferin luminescence, 60 min; inhibition, % at 12.5 µM; 6,200 tested, 60% active; AID 488918;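 active means mean inhibition above about 50%, limit read from the data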
Target sequence (P42574 28-227 limits assumed): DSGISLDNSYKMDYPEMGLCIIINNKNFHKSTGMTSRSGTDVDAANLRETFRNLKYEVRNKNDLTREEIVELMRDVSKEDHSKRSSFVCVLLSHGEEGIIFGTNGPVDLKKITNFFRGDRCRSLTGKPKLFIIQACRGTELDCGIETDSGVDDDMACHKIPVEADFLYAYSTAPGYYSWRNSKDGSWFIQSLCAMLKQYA
Luc interf – luminescence interference (SENP counter-screen) | AID 488919 | inhibition, % at 12.5 µM | 6,200 tested, 39% active | shares compounds with SENP7 block | Pre-incubated SENP8/Z-RLRGG-aminoluciferin, luciferase luminescence interference;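 active means mean inhibition above about 50% when retested at one dose, limit read from the data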
SENP8 conf-2 – confirmation of human SENP8 protease inhibitors; shares compounds with SENP8 block-1; purified SENP8, Nedd8-AMC/pro-Nedd8 cleavage fluorescence, 30 min; inhibition, % at 25 µM; 1,400 tested, 15% active; AID 624319; in the data active means inhibition mostly above about 39%, no sharp cut-off; inactive means mostly below about 34%
Hits are given with their value; n = inactive; x = no result given. In the library only some 2.5% were active in any assay of this set; here they are far more common.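 How the source made its calls, unless noted: active means mean inhibition above about 50% in the one-dose retest (limit read from the data); inactive means the rest.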

SMILES | SENP6 block | SENP8 block-1 | SENP1 inh | SENP8 block-2 | SENP7 block | SENP8 conf-1 | SENP6 confirm | SENP7 conf | Casp3 SENP sel | Luc interf | SENP8 conf-2
O=C(CCc1ccccc1)NNc1cc(N2CCCCC2)nc(N2CCCCC2)n1 | n | 47 | n | n | 58 | n | n | n | n | n | 51
Cc1ccc(F)c(S(=O)(=O)NC(=O)C2(C)CCN2C(=O)Cc2cccc3ccccc23)c1 (stereo not given) | x | n | n | x | x | x | x | x | x | x | x
O=[N+]([O-])c1cc([N+](=O)[O-])c2nonc2c1Nc1ccc(O)cc1 | 58 | 79 | n | n | n | n | n | n | n | n | n
COC(=O)c1ccc(S(=O)(=O)c2ccccc2)c(N)c1 | n | n | n | n | n | x | x | x | x | x | x
CCOC(=O)C1=C[C@@H](c2ccccc2)N(S(=O)(=O)c2ccc(C)cc2)[C@H]1c1ccccc1Cl | x | n | n | x | x | x | x | x | x | x | x
C1CCN(c2nc3nonc3nc2N2CCCCC2)CC1 | n | n | n | n | n | x | x | x | x | x | x
O=C(CCc1ccccc1)c1c(O)cc(O)cc1O | 63 | 48 | n | 52 | n | 65 | 60 | 77 | n | 67 | n
NC(=S)NNc1cccc2cccnc12 | 91 | 51 | n | n | n | n | n | n | n | n | 66
Oc1ccc(C=NC2CCCCC2)cc1 | n | n | n | n | n | x | x | x | x | x | x
CN(C)c1cc(N/N=C\c2ccccc2)nc(N(C)C)n1 | 76 | 51 | n | n | 71 | 61 | 76 | n | n | n | 69
CC(C)=C(C#N)c1nc2ccccc2s1 | n | n | n | n | n | x | x | x | x | x | x
COc1ccccc1N1C(C)=CC(=C(C#N)c2nc3ccccc3s2)C=C1C | 61 | 67 | n | n | n | n | n | n | n | n | n
CC1=CC(=C(C#N)c2nc3ccccc3s2)C=C(C)N1c1ccc(F)cc1 | 54 | 85 | n | n | n | n | n | n | n | n | n
COc1ccc(Nc2ccc(OC)cc2)cc1 | 54 | 96 | n | n | n | n | n | n | n | n | n
COc1ccc(NS(=O)(=O)c2cc(NC(=O)c3nc4nc(C)cc(C)n4n3)ccc2C)cc1 | n | n | n | n | n | x | x | x | x | x | x
CC1CN(C(=O)CCC(=O)NCc2ccccc2)c2ccccc2O1 (stereo not given) | n | n | n | n | n | x | x | x | x | x | x
O=C(CCCn1c(=S)[nH]c2cc3c(cc2c1=O)OCO3)NCc1ccccc1Cl | n | n | n | n | n | x | x | x | x | x | x
O=C1OC(Nc2cc(Br)cc3cccnc23)c2ccccc21 (stereo not given) | 94 | 41 | n | n | 92 | n | 63 | 51 | n | n | n
C[C@]12CC[C@H](OC(=O)CCC(=O)O)CC1=CCC1C2CC[C@@]2(C)C1CC[C@@H]2N (stereo not given in full) | n | n | n | n | n | x | x | x | x | x | x
Cc1ccccc1N1C(=O)Cc2ccccc2C1=O | 67 | 88 | n | n | n | n | 57 | n | n | n | n
CC(C)(C)c1ccc(C(=O)NNc2cc(N3CCCCC3)nc(N3CCCCC3)n2)cc1 | 86 | 48 | n | n | 74 | n | n | n | n | n | 79
Cc1ccc2[nH]c(O)c(N=Nc3ccccc3[N+](=O)[O-])c2c1 | x | n | n | x | x | x | x | x | x | x | x
COCCN(C(=O)c1cccc(-n2cnnn2)c1)c1c(N)n(CC(C)C)c(=O)[nH]c1=O | n | n | n | n | n | x | x | x | x | x | x
Oc1ccc(N=Cc2ccc(OCc3ccccc3)cc2)cc1 | 91 | 66 | n | 57 | n | n | 57 | 68 | n | n | n
CCN(CC)c1cc(Cl)c2nonc2c1N | n | n | n | n | n | x | x | x | x | x | x
SMILES | SENP6 block | SENP8 block-1 | SENP1 inh | SENP8 block-2 | SENP7 block | SENP8 conf-1 | SENP6 confirm | SENP7 conf | Casp3 SENP sel | Luc interf | SENP8 conf-2
Cc1ccc(/C=N/NC(=O)c2cc(C)oc2C)cc1 | 84 | 41 | n | 74 | 86 | n | 74 | 95 | 90 | 82 | n
O=C(Cc1ccccc1)c1nc2ccccc2s1 | 69 | 48 | n | 54 | n | n | 64 | 87 | 62 | n | 67
COc1cc(NC(C)CCCN)c2ncccc2c1 (stereo not given) | 64 | 47 | n | n | 84 | n | 69 | n | 97 | n | 81
O=C(NNc1cc(N2CCCC2)nc(N2CCCC2)n1)c1ccc([N+](=O)[O-])cc1 | 91 | 77 | n | 75 | 92 | n | 61 | n | n | n | 75
CN(C)c1cc(Cl)c2nonc2c1N | 95 | 89 | n | 96 | 91 | n | n | n | n | n | 56
CCOc1ccc(NC(=O)c2cc3ccccc3cc2OC)cc1 | n | n | n | n | n | x | x | x | x | x | x
CC1C(c2ccccc2)OCCN1C(=S)NC(=O)c1ccccc1 (stereo not given) | x | n | n | x | x | x | x | x | x | x | x
C=CCn1c(C)cc(C(=O)COC(=O)CCc2cc(OC)c(OC)c(OC)c2)c1C | n | n | n | n | n | x | x | x | x | x | x
O=C1c2ccccc2-c2nc3ccccc3nc21 | 51 | 47 | n | n | n | n | 53 | n | 64 | n | 89
N/C(=N\OC(=O)c1ccc(OCC(F)(F)F)nc1)c1ccc(Cl)cc1 | n | n | n | n | n | x | x | x | x | x | x
O=C1NC(c2ccc(Br)cc2)Nc2sc3c(c21)CCC3 (stereo not given) | n | n | n | n | n | x | x | x | x | x | x
O=[N+]([O-])c1ccc2oc(C(O)c3cccc(Cl)c3)cc2c1 (stereo not given) | n | n | n | n | n | x | x | x | x | x | x
COc1ccc(CCNCc2ccccc2N2CCCC2)cc1 | n | n | n | n | n | x | x | x | x | x | x
O=C(O)c1cc(Cl)c(Cl)cc1C(=O)Nc1cccc2cccnc12 | n | 61 | n | n | 69 | n | n | n | n | n | n
CC(=O)Nc1ccc2c(c1)OCCOCCOc1cc(NC(C)=O)ccc1OCCOCCOCCO2 | n | x | x | n | n | x | x | x | x | x | x
O=C1C2=C(c3ccccc31)[N+](=O)[C@@H]1CCCC[C@@H]1N2[O-] | 81 | 74 | n | n | 57 | n | 56 | n | n | n | 74
CC(=O)OCCCNc1cc(SCc2ccco2)c2nonc2c1[N+](=O)[O-] | 63 | 50 | n | 60 | n | n | n | n | n | n | n
